Test results published in ChEMBL document CHEMBL4376835, “Discovery of Nonpungent Transient Receptor Potential Vanilloid 1 (TRPV1) Agonist as Strong Topical Analgesic” (J Med Chem, 2020).
The source made the active and inactive calls.

Key:
[1] = molecular target: T1, Transient receptor potential cation channel subfamily V member 1 (Homo sapiens, UniProt Q8NER1); test: Agonist activity at human TRPV1 expressed in CHO cells assessed as increase in 45Ca2+ uptake incubated for 5 mins by liquid scintillation counting method; assay type: cell-based
Method in brief: (§1)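 Human or rat TRPV1 heterologously expressed in CHO cells; agonism read as 45Ca2+ uptake, run as previously described. Values are the mean of at least three experiments.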

[2] = molecular target: Transient receptor potential cation channel subfamily V member 1 (Rattus norvegicus, UniProt O35433); test: Agonist activity at rat TRPV1 expressed in CHO cells assessed as increase in 45Ca2+ uptake incubated for 5 mins by liquid scintillation counting method; assay type: cell-based; method in brief: as §1
[3] = molecular target: T1, Transient receptor potential cation channel subfamily V member 1; test: Agonist activity at human TRPV1 expressed in HEK293 cells assessed as increase in calcium influx at 0.3 to 30 uM incubated for 1 min by Fluo-4-AM dye based FLIPR assay; assay type: cell-based
Method in brief: (§2)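 Cells individually transfected with a single TRP channel (TRPV1, hTRPA1, mTRPA1, mTRPV3 or mTRPM8). Intracellular calcium influx recorded by FLIPR after the test compound was applied. Each cell type was also challenged with an agonist suited to its own TRP channel.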

[4] = molecular target: Transient receptor potential cation channel subfamily M member 8 (Mus musculus) (UniProt Q8R4D5); test: Agonist activity at mouse TRPM8 expressed in HEK293 cells assessed as increase in calcium influx at 0.3 to 30 uM incubated for 1 min by Fluo-4-AM dye based FLIPR assay; assay type: cell-based; method in brief: as §2
Rattus norvegicus [5] = test: Analgesic activity in ip dosed L5/L6 spinal nerve ligation-induced neuropathic pain Sprague-Dawley rat model assessed as increase in paw withdrawal threshold in response to von frey filament compound administered at day 14 after ligation and measured up to 1.5 hrs after drug dosing by up and down method; assay type: functional
Method in brief: (§3)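 Rat spinal nerve ligation model of neuropathic pain. Compound was given i.p. at 1, 2, 5 or 10 mg/kg; a gabapentin 65 mg/kg i.p. arm and a saline i.p. arm were run alongside. Von Frey withdrawal thresholds were taken pre-surgery and on days 1, 7 and 14, then at 0.5, 1 and 1.5 h post-dose. Mean±SEM, n=7-8.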

Mus musculus [6] = test: Induction of hypothermia in ICR mouse assessed as decrease in body temperature at 0.5 mg/kg, ip coadministered with capsaicin and measured for 7 hrs; assay type: functional, organism-based
Mus musculus [7] = test: Induction of hypothermia in ip dosed ICR mouse assessed as decrease in body temperature measured for 7 hrs; assay type: functional, organism-based
Mus musculus [8] = test: (§4) Analgesic activity in ip dosed formalin-induced nociception ICR mouse model assessed as reduction in pain behaviour by measuring less licking of formalin injected hind paw pretreated with compound 30 mins prior to formalin induction measured during first phase (0-5 mins after formalin injection) by formalin test; assay type: functional
Method in brief: (§5)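 Mice were dosed i.p. with 0.1–10 mg/kg, with vehicle and gabapentin (50, 100 mg/kg i.p.) arms. 2% formalin was injected into the dorsal hindpaw, and paw-licking time was recorded for the first phase (5 min) and the second phase (20–30 min). ED50 was taken from the dose–response. Mean±SEM, n=8.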

Mus musculus [9] = test: as §4, with “second” for “first”, “(20-30” for “(0-5”; assay type: functional; method in brief: as §5
Mus musculus [10] = test: as §4, with “against” for “in ip dosed”, “paw at 1 mg/kg, ip” for “paw”, “second” for “first”, “(20-30” for “(0-5”; assay type: functional; method in brief: as §5
Rattus norvegicus [11] = test: Analgesic activity against L5/L6 spinal nerve ligation-induced neuropathic pain Sprague-Dawley rat model assessed as decrease in neuropathic pain by measuring increase in paw withdrawal threshold in response to von frey filament at 5 to 10 mg/kg, ip compound administered at day 14 after ligation and measured up to 1.5 hrs after drug dosing by up and down method relative to control; assay type: functional; method in brief: as §3
Rattus norvegicus [12] = test: Analgesic activity against L5/L6 spinal nerve ligation-induced neuropathic pain Sprague-Dawley rat model assessed as maximal decrease in neuropathic pain by measuring increase in paw withdrawal threshold in response to von frey filament at 1 to 4 mg/kg, sc compound administered at day 14 after ligation and measured at 30 mins after drug dosing by up and down method; assay type: functional, organism-based
Method in brief: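 Rats with spinal nerve ligation were dosed s.c. Paw withdrawal threshold measured with von Frey filaments up to 1.5 h after dosing. Mean±SEM, n=7-8, compared with vehicle.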

Mus musculus [13] = test: Antiallodynic activity against capsaicin-induced mechanical allodynia ICR mouse model assessed as inhibition of mechanical hyperalgesia administered topically 30 mins before capsaicin injection and measured over 5 mins; assay type: functional, organism-based
[14] = Toxicity in ICR mouse assessed as skin irritation by measuring ear scratching administered topically and measured for 30 mins; details: in vivo, topical_or_ocular, 0.5 h
Method in brief: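 Ear scratching test: a solution of the agent was applied to mouse ears, and scratching movements were counted over the following 30 min.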

[15] = Toxicity in ICR mouse assessed as ear edema administered topically and measured after 30 mins; details: in vivo, topical_or_ocular, 0.5 h
Method in brief: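 Ear swelling test: a solution of the agent was applied to mouse ears, and ear punch biopsies were collected 30 min later and weighed.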

[16] = Toxicity in ip dosed ICR mouse administered as single dose; assay type: organism-based; details: in vivo
[17] = Toxicity in po dosed ICR mouse administered as single dose; assay type: organism-based; details: in vivo
[18] = Toxicity in Sprague-Dawley rat assessed as pathological problems administered topically daily for 4 weeks; details: in vivo, topical_or_ocular, 672 h
Method in brief: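 Rats given daily topical application for 4 weeks, then examined for pathological findings.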

[19] = Genotoxicity in CHL/IU cells by chromosomal aberration assay; assay type: toxicity, cell-based, Cricetulus griseus; details: chinese hamster
[20] = molecular target: Transient receptor potential cation channel subfamily V member 1 (Rattus norvegicus) (UniProt O35433); test: Agonist activity at rat TRPV1 expressed in HEK293 cells assessed as increase in calcium influx at 0.3 to 30 uM incubated for 1 min by Fluo-4-AM dye based FLIPR assay; assay type: cell-based; method in brief: as §2
[21] = Genotoxicity in Salmonella typhimurium TA97 incubated for 48 hrs by Ames test; assay type: toxicity; details: salmonella enterica subsp. enterica serovar typhimurium
[22] = Genotoxicity in Salmonella typhimurium TA98 incubated for 48 hrs by Ames test; assay type: toxicity; details: salmonella enterica subsp. enterica serovar typhimurium
[23] = Genotoxicity in Salmonella typhimurium TA102 incubated for 48 hrs by Ames test; assay type: toxicity; details: salmonella enterica subsp. enterica serovar typhimurium
[24] = Genotoxicity in Salmonella typhimurium TA104 incubated for 48 hrs by Ames test; assay type: toxicity; details: salmonella enterica subsp. enterica serovar typhimurium
[25] = Genotoxicity in Salmonella typhimurium TA1535 incubated for 48 hrs by Ames test; assay type: toxicity; details: salmonella enterica subsp. enterica serovar typhimurium
[26] = Genotoxicity in CHO-WBLT cells assessed as chromosomal aberration incubated for 6 hrs in presence of rat S9 by laser scan cytometry; assay type: toxicity, subcellular, Cricetulus griseus; details: chinese hamster, s9, 6 h
[27] = Genotoxicity in CHO-WBLT cells assessed as chromosomal aberration incubated for 6 hrs in presence of rat S9 by Q-banding technique; assay type: toxicity, subcellular, Cricetulus griseus; details: chinese hamster, s9, 6 h
[28] = Genotoxicity in Salmonella typhimurium TA98 incubated for 48 hrs in presence of rat S9 by Ames test; assay type: toxicity, subcellular; details: salmonella enterica subsp. enterica serovar typhimurium, s9, 48 h
[29] = Genotoxicity in Salmonella typhimurium TA102 incubated for 48 hrs in presence of rat S9 by Ames test; assay type: toxicity, subcellular; details: salmonella enterica subsp. enterica serovar typhimurium, s9, 48 h

T1 sequence (Q8NER1 whole entry): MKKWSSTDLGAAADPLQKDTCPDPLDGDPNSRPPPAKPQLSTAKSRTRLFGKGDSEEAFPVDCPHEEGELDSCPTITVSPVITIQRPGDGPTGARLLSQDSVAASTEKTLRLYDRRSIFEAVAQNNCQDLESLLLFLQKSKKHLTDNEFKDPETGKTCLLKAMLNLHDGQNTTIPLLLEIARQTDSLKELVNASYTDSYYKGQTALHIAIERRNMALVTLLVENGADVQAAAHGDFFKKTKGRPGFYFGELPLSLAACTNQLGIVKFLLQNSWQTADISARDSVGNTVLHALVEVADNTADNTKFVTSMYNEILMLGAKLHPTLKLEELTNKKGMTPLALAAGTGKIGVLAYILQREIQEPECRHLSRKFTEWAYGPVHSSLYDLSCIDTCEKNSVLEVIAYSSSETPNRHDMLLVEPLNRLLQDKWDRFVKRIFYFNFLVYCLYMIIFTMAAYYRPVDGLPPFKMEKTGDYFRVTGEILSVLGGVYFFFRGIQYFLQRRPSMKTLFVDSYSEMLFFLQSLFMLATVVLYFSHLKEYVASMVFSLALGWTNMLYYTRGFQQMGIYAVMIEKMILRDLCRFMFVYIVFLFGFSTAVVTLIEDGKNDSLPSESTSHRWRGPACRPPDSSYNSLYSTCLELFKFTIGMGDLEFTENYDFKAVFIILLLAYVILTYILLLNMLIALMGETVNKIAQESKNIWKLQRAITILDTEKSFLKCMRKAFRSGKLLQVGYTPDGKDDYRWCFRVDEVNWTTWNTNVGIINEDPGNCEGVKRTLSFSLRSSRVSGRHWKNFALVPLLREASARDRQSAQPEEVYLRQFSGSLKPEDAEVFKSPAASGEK
Sequence of Transient receptor potential cation channel subfamily V member 1 (Rattus norvegicus) (O35433 whole entry): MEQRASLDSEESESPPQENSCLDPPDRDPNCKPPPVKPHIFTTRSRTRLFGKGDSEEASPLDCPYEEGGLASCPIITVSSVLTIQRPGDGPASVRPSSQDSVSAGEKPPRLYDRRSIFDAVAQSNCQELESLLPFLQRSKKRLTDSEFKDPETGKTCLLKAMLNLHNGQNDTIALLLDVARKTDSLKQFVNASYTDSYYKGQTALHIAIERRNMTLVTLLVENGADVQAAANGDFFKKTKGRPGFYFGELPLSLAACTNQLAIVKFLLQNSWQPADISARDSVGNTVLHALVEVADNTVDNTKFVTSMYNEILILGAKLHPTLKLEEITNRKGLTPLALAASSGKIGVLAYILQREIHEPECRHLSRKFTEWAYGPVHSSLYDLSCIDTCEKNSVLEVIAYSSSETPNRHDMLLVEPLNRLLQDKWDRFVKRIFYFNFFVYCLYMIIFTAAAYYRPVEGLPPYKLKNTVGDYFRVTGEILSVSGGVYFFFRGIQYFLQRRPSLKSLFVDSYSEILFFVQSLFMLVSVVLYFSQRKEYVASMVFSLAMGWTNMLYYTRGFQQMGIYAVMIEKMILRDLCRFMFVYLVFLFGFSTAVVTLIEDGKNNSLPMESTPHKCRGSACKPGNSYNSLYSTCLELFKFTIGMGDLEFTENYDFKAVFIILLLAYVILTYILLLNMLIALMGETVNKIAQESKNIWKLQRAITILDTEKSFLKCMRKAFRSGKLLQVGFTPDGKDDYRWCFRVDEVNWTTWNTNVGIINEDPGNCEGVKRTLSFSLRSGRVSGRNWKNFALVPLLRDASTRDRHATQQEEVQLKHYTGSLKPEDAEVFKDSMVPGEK
Sequence of Transient receptor potential cation channel subfamily V member 1 (Rattus norvegicus, UniProt O35433) (O35433 whole entry): as above
Sequence of Transient receptor potential cation channel subfamily M member 8 (Mus musculus) (Q8R4D5 whole entry): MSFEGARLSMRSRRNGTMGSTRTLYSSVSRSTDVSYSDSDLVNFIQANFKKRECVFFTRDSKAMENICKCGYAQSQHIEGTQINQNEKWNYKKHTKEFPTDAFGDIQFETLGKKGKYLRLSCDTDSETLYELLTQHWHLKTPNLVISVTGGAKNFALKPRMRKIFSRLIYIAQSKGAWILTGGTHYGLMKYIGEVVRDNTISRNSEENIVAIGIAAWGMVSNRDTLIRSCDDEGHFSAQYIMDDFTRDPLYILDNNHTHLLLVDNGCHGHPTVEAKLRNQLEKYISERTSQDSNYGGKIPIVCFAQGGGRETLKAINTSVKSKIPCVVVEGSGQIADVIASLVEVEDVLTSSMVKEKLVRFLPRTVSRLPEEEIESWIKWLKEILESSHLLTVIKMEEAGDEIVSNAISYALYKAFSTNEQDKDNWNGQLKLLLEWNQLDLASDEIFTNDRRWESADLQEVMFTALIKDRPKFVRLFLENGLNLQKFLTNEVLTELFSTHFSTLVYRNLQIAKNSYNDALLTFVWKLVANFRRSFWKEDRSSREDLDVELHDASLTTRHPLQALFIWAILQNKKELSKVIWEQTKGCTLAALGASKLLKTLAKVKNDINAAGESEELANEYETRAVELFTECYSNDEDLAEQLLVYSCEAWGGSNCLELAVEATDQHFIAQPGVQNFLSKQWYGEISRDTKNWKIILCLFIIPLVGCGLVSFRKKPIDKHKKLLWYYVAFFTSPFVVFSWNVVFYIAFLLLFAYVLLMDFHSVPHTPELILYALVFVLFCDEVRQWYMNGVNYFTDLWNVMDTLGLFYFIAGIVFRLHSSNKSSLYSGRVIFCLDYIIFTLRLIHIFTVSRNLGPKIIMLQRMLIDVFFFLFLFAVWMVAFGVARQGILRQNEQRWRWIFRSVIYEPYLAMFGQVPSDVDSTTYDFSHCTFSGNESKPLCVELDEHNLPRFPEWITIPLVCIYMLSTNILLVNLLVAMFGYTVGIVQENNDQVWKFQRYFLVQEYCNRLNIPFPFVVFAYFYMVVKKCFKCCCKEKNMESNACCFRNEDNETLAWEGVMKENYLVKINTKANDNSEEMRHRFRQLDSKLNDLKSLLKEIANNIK

Which EC50 [1] does the source give for `CC(C)(C)c1nc(-c2cccc(Cl)c2)c(CNC(=O)Nc2ccc(CO)c(F)c2)s1` here?
The EC50 was 5.05 nM.

What about the EC50 [2] of the same compound?
Its EC50 is 93 nM.

And the Activity [3]?
The Activity was “Active”.

And the Activity [4]?
The Activity was “inactive”.

And the Activity (Rattus norvegicus [5])?
The Activity was “Dose-dependent effect”.

And the ED50 (Rattus norvegicus [5])?
The ED50 was 0.5 to 2 mg/kg.

And the Activity (Mus musculus [6])?
The Activity was “Active”.

And the Activity (Mus musculus [7])?
Its Activity is “Dose-dependent effect”.

What about the Activity (Mus musculus [8]) of the same compound?
Its Activity is “Dose-dependent effect”.

What about the ED50 (Mus musculus [8]) of the same compound?
The ED50 was 0.79 mg/kg.

And the Activity (Mus musculus [9])?
The Activity was “Dose-dependent effect”.

And the ED50 (Mus musculus [9])?
Its ED50 is 0.16 mg/kg.

What about the MPE (Mus musculus [10]) of the same compound?
Its MPE is 100%.

What about the MPE (Rattus norvegicus [11]) of the same compound?
Its MPE is 100%.

What about the Activity (Rattus norvegicus [12]) of the same compound?
The Activity was “Active”.

And the Activity (Mus musculus [13])?
The Activity was “Dose-dependent effect”.

And the Activity [14]?
The Activity was “Non-Toxic”.

What about the Activity [15] of the same compound?
Its Activity is “Non-Toxic”.

What about the LD50 [16] of the same compound?
The LD50 was over 200 mg/kg.

And the LD50 [17]?
The LD50 was over 2000 mg/kg.

What about the Activity [18] of the same compound?
Its Activity is “Non-Toxic”.

What about the Activity [19] of the same compound?
Its Activity is “Non-Toxic”.

What about the Activity [20] of the same compound?
Its Activity is “Active”.

And the Activity [21]?
The Activity was “Non-Toxic”.

What about the Activity [22] of the same compound?
Its Activity is “Non-Toxic”.

What about the Activity [23] of the same compound?
Its Activity is “Non-Toxic”.

What about the Activity [24] of the same compound?
The Activity was “Non-Toxic”.

And the Activity [25]?
Its Activity is “Non-Toxic”.

And the Activity [26]?
The Activity was “Non-Toxic”.

And the Activity [27]?
Its Activity is “Non-Toxic”.

And the Activity [28]?
Its Activity is “Non-Toxic”.

What about the Activity [29] of the same compound?
The Activity was “Non-Toxic”.
